Laboratory results from paper PMC8172216 (Pharmaceutical Biology, 2021).

Assays:
[1] = Pharmacokinetics of saponins in rat plasma after oral gavage of raw; format: in vivo, Sprague–Dawley rats; settings: for AUC0–t: SD rats, oral administration of SPN extract 1.0 g/kg; for AUC(0-t) / AUC(0-inf) / Cmax / Tmax / half-life: male, Sprague-Dawley, rat, plasma, po, 1 g/kg, oral gavage of raw P. notoginseng aqueous extract 1 g/kg, n = 6, mean ± SD; for AUC(0-t): AUC0–t; for AUC(0-t) / AUC(0-inf) / Cmax / Tmax: male SD rats; for AUC(0-inf): AUC0–∞; for half-life: t1/2, male SD rats; for time in which the maximum plasma concentration was achieved: after oral administration of RPN or SPN aqueous extract
Method in brief: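 Male SD rats (200–250 g, n = 6/group) were acclimatised for 7 d and fasted overnight with water. They received a single oral gavage of aqueous extract at 1 g/kg (5 mL/kg). Heparinized orbital blood was taken pre-dose and at 5 min to 48 h, then centrifuged and stored at −40 °C. Plasma was methanol-precipitated with theophylline internal standard and analysed by MRM. Cmax and Tmax were read directly; AUC and t1/2 were non-compartmental; results are mean ± SD.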

[2] = ref Ma et al. [2021]; cited from earlier work

Compound	AUC0–t [1] [ng/h/mL]	AUC(0-t) [1] [ng·h/mL]	AUC(0-inf) [1] [ng·h/mL]	Cmax [1] [ng/mL]	Tmax [1] [h]	half-life [1] [h]	time in which the maximum plasma concentration was achieved ([1]; rats) [h]	AUC0–t and Cmax, steamed versus raw group ([1]; oral dose of raw and steamed P. notoginseng aqueous extracts, rats)	bioavailability [2] [%]	detection in rat plasma ([1]; after oral administration of P. notoginseng extracts, rats, listed as GRg5)
CC(C)=CCC[C@](C)(O[C@@H]1O[C@H](CO[C@@H]2O[C@H](CO)[C@@H](O)[C@H](O)[C@H]2O)[C@@H](O)[C@H](O)[C@H]1O)[C@H]1CC[C@]2(C)[C@@H]1[C@H](O)C[C@@H]1[C@@]3(C)CC[C@H](O[C@@H]4O[C@H](CO)[C@@H](O)[C@H](O)[C@H]4O[C@@H]4O[C@H](CO)[C@@H](O)[C@H](O)[C@H]4O)C(C)(C)[C@@H]3CC[C@]12C [Rb1, ginsenoside Rb1]	5094.06 ± 1453.14	15100 ± 2380	15200 ± 2440	997 ± 144	8.67 ± 1.63	9.58 ± 1.11	–	–	–	–
CC(C)=CCC[C@](C)(O[C@@H]1O[C@H](CO)[C@@H](O)[C@H](O)[C@H]1O)[C@H]1CC[C@]2(C)[C@@H]1[C@H](O)C[C@@H]1[C@@]3(C)CC[C@H](O[C@@H]4O[C@H](CO)[C@@H](O)[C@H](O)[C@H]4O[C@@H]4O[C@H](CO)[C@@H](O)[C@H](O)[C@H]4O)C(C)(C)[C@@H]3CC[C@]12C [Rd, ginsenoside Rd]	1396.89 ± 595.14	3630 ± 569	4170 ± 733	164 ± 28.8	8.67 ± 2.73	13.9 ± 1.71	–	–	–	–
CC(C)=CCC[C@](C)(O[C@@H]1O[C@H](CO)[C@@H](O)[C@H](O)[C@H]1O)[C@H]1CC[C@]2(C)[C@@H]1[C@H](O)C[C@@H]1[C@@]3(C)CC[C@H](O)C(C)(C)[C@@H]3[C@@H](O[C@@H]3O[C@H](CO)[C@@H](O)[C@H](O)[C@H]3O[C@@H]3O[C@@H](C)[C@H](O)[C@@H](O)[C@H]3O)C[C@]12C [Re, ginsenoside Re]	–	87.7 ± 20.7	91.7 ± 19.7	28.1 ± 13.1	1.24 ± 0.49	3.16 ± 1.73	≤ 1.63	no significantly difference	–	–
CC(C)=CCC[C@](C)(O[C@@H]1O[C@H](CO)[C@@H](O)[C@H](O)[C@H]1O)[C@H]1CC[C@]2(C)[C@@H]1[C@H](O)C[C@@H]1[C@@]3(C)CC[C@H](O)C(C)(C)[C@@H]3[C@@H](O[C@@H]3O[C@H](CO)[C@@H](O)[C@H](O)[C@H]3O)C[C@]12C [Rg1, ginsenoside Rg1]	176.63 ± 42.49	808 ± 382	861 ± 355	66.7 ± 32.8	9.33 ± 2.07	7.92 ± 6.73	≤ 9.33	–	–	–
CC(C)=CC/C=C(\C)[C@H]1CC[C@]2(C)[C@@H]1[C@H](O)C[C@@H]1[C@@]3(C)CC[C@H](O[C@@H]4O[C@H](CO)[C@@H](O)[C@H](O)[C@H]4O[C@@H]4O[C@H](CO)[C@@H](O)[C@H](O)[C@H]4O)C(C)(C)[C@@H]3CC[C@]12C [Rg5, ginsenoside Rg5]	–	–	–	–	–	–	–	–	0.67	could not be detected
